Experiment: Toxicity liver stage against HepG2, at 10uM
Assay type: cell-based
Set-up: test concentration 10 uM, cell line HepG2-A16-CD81EGFP
Conditions: human, HepG2-A16-CD81EGFP cells; read-out: INHIBITION
Outline: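 Uninfected HepG2-A16-CD81EGFP cells, 3 × 10^3 per well, 1536-well, plated on prespotted compound at 10 μM final, parasite-free screening media added to match infected plates; puromycin 10 μM positive, DMSO 0.5% negative; run in parallel with 48 h PbLuc assay at 37 °C, 5% CO2; viability by CellTiter-Glo luminescence, normalized to controls.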

SMILES | cytotoxicity at 10 µM
COc1ccc(CN2CCC[C@H]2c2nc(-c3cncnc3N)no2)cc1 | -57%
CCOC(=O)[C@H]1[C@@H](O)C(=O)N(C)C12CCN(S(=O)(=O)CC)CC2 | -6.06%
CC(C)Cc1nc(OCC#N)c(C#N)c2c1CCC2 | -1.63%
CC(C)C[C@H](NC(=O)NC1CCS(=O)(=O)C1)C(=O)NCc1cccnc1 (stereo partly specified) | 0.948%
COc1ccc(NC(=O)Nc2cnc(N3CCN(C)CC3)nc2)cc1Cl | -19.8%
c1cnc(N2CC[C@@H]3[C@@H]2CCN3Cc2cccs2)nc1 | 3.91%
CNC(=O)N1CCC2(CC1)C(=O)N(C)c1c(F)cccc12 | -5.86%
CCN1C(=O)CC[C@@H]2[C@H]1CCN2C(=O)Cc1cccc(OC)c1 | 0.657%
COCC(=O)N1CCC(c2nc3ccc(N4CCOCC4)cn3n2)CC1 | 12%
CS(=O)(=O)N1C[C@@H]2COC[C@H](C(=O)Nc3cnccn3)[C@@H]2C1 | 14.6%
COc1ccc(C(=O)COc2coc(CN3CCCCC3)cc2=O)cc1 | 5.12%
O=C(O)CNC(=O)Cc1csc(-c2cccc(Cl)c2)n1 | 4.32%
CCOC(=O)N1CCN(c2nc(NC)c3ccccc3n2)CC1 | -9.75%
CCCNC(=O)c1cc(C(C)C)nc(N2CCCCC2)n1 | 15.8%
CN1CCCC(c2cccc(-c3cccc(C(F)(F)F)c3)n2)C1 (stereo unspecified) | -6.47%
Cc1nc(CC(=O)N2CCCCC2c2ccn3ccnc3n2)cs1 (stereo unspecified) | -13.4%
CC1(C(=O)NCc2ccsc2)CCOCC1 | 5.73%
O=C(NCc1nnc2n1C(C(=O)NC1CC1)CC2)c1ccc(Cl)cc1Cl (stereo unspecified) | 5.06%
CCC(=O)Nc1ccc(N2CCC(OC)CC2)c(C(F)(F)F)c1 | 5.72%
Cc1cc(NC(=O)c2ccc(N3CCOCC3)cc2)[nH]n1 | -28.5%
Cc1ccc(C(=O)NCCS(=O)(=O)Cc2ccccc2)c(=O)[nH]1 | -5.96%

SMILES | cytotoxicity at 10 µM
Cc1ccc(C)c(CS(=O)(=O)Cc2ccn(C)c(=O)c2)c1 | 13.8%
O=S(=O)(NCCCn1cncn1)c1ccc2c(c1)CCO2 | -10.2%
O=C(NCc1ccc(-n2cncn2)nc1)c1cc(Cl)ccn1 | 2.8%
Cc1ccc(F)c2c1CCCN2CC(=O)NC1CCS(=O)(=O)C1 (stereo unspecified) | -11.9%
Cn1ccnc1CN1CCN(Cc2cc(-c3ccccc3)no2)CC1 | -15.5%
Cc1cccc(C(=O)N2CCSCC2)c1NC(=O)c1cccnc1 | -2.83%
Cc1cnc(CNC(=O)NC2CCCN(c3ccccc3F)C2)s1 (stereo unspecified) | 16.4%
Cc1ccc(C(=O)NCCS(=O)(=O)N2CCSCC2)o1 | 6.13%
COc1ccc(CN(C(=O)C(C)SC)c2cnn(C)c2)c(OC)c1 (stereo unspecified) | -3.88%
Cc1nnc2n1CCN(CC(=O)NC(C)c1ccc3ccccc3c1)C2 (stereo unspecified) | -7.91%
CC(C)Cc1noc(CNc2cccc(-c3nnnn3C)c2)n1 | 4.6%
O=C(NCC1CCN(CCc2ccccc2)C1)c1c(F)cccc1F (stereo unspecified) | 16.6%
COc1cc(NC(=O)NCCO)ccc1N1CCOC1=O | -0.803%
CNC(=O)CC1CCN(C(=O)NCc2cn3c(C)cccc3n2)CC1 | 3.88%
Cc1nsc(N2CCCN(C(=O)NCc3cc(C)on3)CC2)n1 | -1.63%
CC(CC#N)N(C)Cc1ccc(F)cc1C#N (stereo unspecified) | -6.69%
CCn1c(CN(C)Cc2csc(C)n2)nc2cc(F)ccc21 | -47%
O=C(CCc1cscn1)N1CCC(C(=O)O)(c2ccccc2)CC1 | -5.36%
CNC(=O)CN(C)C(=O)c1cc2ccccc2cc1OC | 17.1%
COCCN(Cc1cccc(O)c1)CC1CC1 | 12.7%
Fc1ccc(C2CN(CCc3ccncc3)CCO2)cc1 (stereo unspecified) | 11%

SMILES | cytotoxicity at 10 µM
CC1CN(CCc2ccncc2)CCO1 (stereo unspecified) | -1.99%
Cc1ccc(CNCc2nnc3n2CC(C(F)(F)F)CC3)cc1 (stereo unspecified) | 6.84%
CCOCC(=O)NC1(c2cccc(Br)c2)CC1 | -11.3%
CC1=N[C@@]2(CC[C@@H]3CN(S(C)(=O)=O)C[C@@H]32)C(=O)N1CC(C)C | -71.3%
O=C1CC(c2ccccc2)C2(CCN(C(=O)c3cnccn3)CC2)N1 (stereo unspecified) | -75.1%
Fc1ccccc1CC1CCN(Cc2ccccn2)CC1 | 2.25%
Cn1ccnc1CN1CCC(Cn2cc(-c3ccccc3)nn2)CC1 | 0.959%
CC(C)CC(C)NC1CCN(c2ccc(-c3cscn3)cc2)CC1 (stereo unspecified) | -50.6%
O=C(CN1CCNC1=O)N1CCc2nnc(-c3ccccc3)n2CC1 | -46.1%
Cc1cc(C)c2nc(C)cc(C(=O)NC(C)c3nnn[nH]3)c2c1 (stereo unspecified) | 7.24%
CCc1nc(CN(C)C(=O)c2cc(CN(CC)CC)c(CC)o2)no1 | 0.9%
CC(=O)N[C@@H]1CN(C(=O)c2ccc[nH]2)C[C@H]1c1ccc(C)o1 | 5.16%
COCCN(Cc1cnn(C)c1)c1nc2c(s1)c(C)nn2C | -42.4%
CN(Cc1ccc(-n2cccn2)cc1)c1nc(N)nc2c1CCNCC2 | 6.99%
CC(=O)Nc1ccc(Oc2ccc(CN3CCCC3)cc2F)cc1 | 0.9%
O=C(Nc1ccc2c(c1)OCO2)N1CCCC1c1ccco1 (stereo unspecified) | -2.11%
Cc1cccnc1CN1CCN(C(=O)c2ccn(C(C)(C)C)c2)CC1 | 11%
Cc1ccnc(CC(C)N(C)c2cc(CCN)nc(C)n2)c1 (stereo unspecified) | -48%
Cn1c(Cn2cccn2)nnc1C1CCCN(c2ccncc2)C1 (stereo unspecified) | -14.2%
COCCN1CCCC(O)(CN2CCN(c3ncccc3C)CC2)C1=O (stereo unspecified) | -10.3%
CC(C)c1nccn1CCCNC(=O)c1ccc(N(C)C)nc1 | 15.7%

SMILES | cytotoxicity at 10 µM
Cc1scc(C(=O)N2CCC3(CCCN(C)C3=O)C2)c1-c1ccccc1 (stereo unspecified) | -6.05%
O=C(c1cc(=O)[nH]c(=O)[nH]1)N1CCCCC1c1nc2cc(F)ccc2[nH]1 (stereo unspecified) | -9.64%
COC(=O)c1cccn1C1CCN(Cc2cccc(C(N)=O)c2)CC1 | -4.7%
CC(C)c1nc(C2CCCN(C(=O)c3ccc4c(c3)OCO4)C2)no1 (stereo unspecified) | -14.1%
Cc1cnn(CC2CN(Cc3nc4cccnc4[nH]3)CCO2)c1 (stereo unspecified) | -1.04%
Cc1cc(NC(=O)CN2CCn3c(C)nnc3C2)no1 | -3.82%
Cc1cccc(CS(=O)(=O)CC(=O)NCCCOC(C)C)c1 | -5.15%
Cc1noc(C2CCN(C(=O)CCNS(C)(=O)=O)CC2)n1 | -21%
CN(Cc1ccnc2ccccc12)C1CCS(=O)(=O)C1 (stereo unspecified) | 4.36%
O=C(NC1CC1)N1CCc2ccc(=O)n(Cc3cccnc3)c2CC1 | 0.995%
CN1Cc2c(C(=O)Nc3cccnc3)ncn2-c2ccccc2S1(=O)=O | -4%
COCCC(=O)N1CCC2(CCN(Cc3cccc(F)c3)CC2)CC1 | -75%
O=C(c1ccccn1)N1C[C@H]2CCC[C@@]2(COCC2CCOCC2)C1 | -76.3%
CO[C@@H]1CCN(Cc2ccoc2)[C@@H]2CN(Cc3ccco3)C[C@@H]21 | 8.1%
Cc1ccc(CN2CCc3ncc(CNC(=O)C4CCC4)n3CC2)o1 | 8.71%
Cn1ccnc1CN1CCC2(CC(=O)N(c3ccccn3)C2)C1 (stereo unspecified) | -74.6%
Cc1ccc(N2CCO[C@H]3CN(Cc4ccc(F)cc4)C[C@H]32)nn1 | -88.6%
Cc1cccc(CN2CC3(CCN(Cc4ccoc4)CC3)OCC2=O)n1 | -3.18%
